Most compounds without a hit are left out; they make up all but 2.9% or so of the library.
DENV2 CPE rescue: inhibitors of DENV2 cytopathic effect | DENV2-infected cells, cytopathic effect rescue, plate reader | CPE inhibition, % at 9.99 µM | 1.7% of 350,000 active; in the data active = CPE inhibition above about 20%, passing the limit was not always enough; inconclusive = no clear call, values can overlap the other calls; tested in BHK-21 cells;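 also: 0% = median of neutral control wells and 100% = median of positive control wells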
SIRT5 inh: sirtuin-5 (human) deacylase inhibition; Purified SirT5, succinyl-peptide AMC, trypsin-coupled fluorescence; inhibition, % at 15 µM; Q9NXA8; 1.1% of 330,000 active; AID 652115; in the data active = inhibition above about 15%; inconclusive = no clear call, values can overlap the other calls
E-selectin induc: E-selectin induction on HUVECs; HUVEC E-selectin immunofluorescence imaging; normalized: neutral wells 0, TNF-alpha wells 100; 0.37% of 260,000 active; AID 686992; P16581; activation, % at 7.58 µM;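 active = mean E-selectin-positive cell signal at least 10% of the positive control, reached in at least 60% of replicates, without over 20% cell loss; inconclusive = no rule given, readout overlaps actives, possibly toxicity-flagged; inactive = the rest, including those meeting only one limit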
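Material: HUVEC primary endothelial cells; Amount: 3,000 cells per well; Dosing: single concentration; Medium: EGM-2 growth medium on 0.1% gelatin-coated wells; Read-out basis: percent E-selectin-positive cells; Signal: immunofluorescence imaging; Control set: TNF-alpha, DMSO.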
Active calls of the source: *; ? = inconclusive; / = no result given.

SMILES	DENV2 CPE rescue	SIRT5 inh	E-selectin induc
NC1=Nc2cccc3cccc1c23	4	-2	0
C=CCNC(=O)Nc1ccc(F)cc1F	0	-3	/
CCc1nnc(NC(=O)CCN(c2cc(C)cc(C)c2)S(=O)(=O)c2ccc(Cl)cc2)s1	-2	-3	0
CCN(Cc1ccncc1)C(=O)c1ccco1	25*	-3	0
CC(C)C1Cc2[nH]c(=S)[nH]c(=O)c2C(c2ccc(F)cc2)O1 (stereo not drawn)	32*	-3	/
COc1ccccc1/C=N\NC(=O)c1ccc(COc2ccc(C)c(C)c2)o1	6	/	48*
CCCC(=O)Nc1ccc2c(c1)C(=O)N(C)C[C@H](OC)[C@@H](C)CN(Cc1ccccc1)[C@@H](C)CO2	-11	-1	0
COc1ccccc1NC(=O)N1CC(=O)N2[C@H](C1)[C@@H](c1ccc(C#Cc3ccccc3)cc1)[C@@H]2CO	0	8	0
COc1ccc(CNC(=O)c2ccc(-c3ccc(F)c(F)c3)c3ccoc23)cc1OC	-9	0	0
C[C@H](CO)N1C[C@H](C)[C@H](CN(C)S(=O)(=O)c2ccc(Cl)cc2)OCCCC[C@H](C)Oc2ccc(NC(=O)Nc3ccc(F)cc3)cc2C1=O	12	8	/
O=C(CN1C(=O)COc2ccccc21)Nc1ccccc1F	1	1	/
CC1=NN(C(C#N)c2ccc(F)cc2)C(C)(C)C1 (stereo not drawn)	-3	-2	0
Cc1c(Cl)cccc1NC(=O)CCCn1nc([N+](=O)[O-])cc1C	11	-4	13
C[C@@H](NC(=O)C[C@H]1CC[C@H]2[C@@H](COC[C@H](O)CN2C(=O)Nc2ccccc2)O1)c1ccccc1	50*	2	0
C[C@@H]1CN([C@H](C)CO)C(=O)Cc2cc(NS(=O)(=O)c3ccc(F)cc3)ccc2O[C@@H]1CN(C)Cc1ccc(C(F)(F)F)cc1	-6	23*	0
O=C(COC(=O)/C=C/c1ccc(Cl)cc1)NC1CC1	-6	21*	-1
CC(OC(=O)c1nsc(Cl)c1Cl)C(=O)NCCc1ccccc1 (stereo not drawn)	0	-3	29*
Cc1ccc(-c2ccc([C@H]3[C@H]4CN(S(=O)(=O)c5cccc(C)c5)CCCCN4[C@H]3CO)cc2)cc1	-8	17*	/
CN(C)CC(=O)N[C@@H]1C=C[C@@H](CC(=O)NCCN2CCCCC2)O[C@H]1CO	4	2	0
Cc1ccc(S(=O)(=O)NNC(=O)C23CCC(CC2)C3)cc1	-1	/	1
O=C(NNC(=O)c1ccc([N+](=O)[O-])cc1)c1ccc(Br)cc1	-5	-5	0
CC(=O)NC(Cc1c[nH]c2ccccc12)C(=O)NCCc1ccccn1 (stereo not drawn)	-1	0	46*
C[C@@H]1CN([C@@H](C)CO)C(=O)c2cc(-c3ccccc3)cnc2O[C@H]1CN(C)C(=O)Nc1ccc2c(c1)OCO2	12	-1	0
Cc1ccc(CN2C(=O)N/C(=C/c3ccc(-c4ccc(C(=O)O)cc4)o3)C2=O)cc1	-2	2	/
CC(C)CC#Cc1cnc2c(c1)C(=O)N([C@@H](C)CO)C[C@H](C)[C@H](CN(C)Cc1ccc(C(=O)O)cc1)O2	78*	0	0
SMILES	DENV2 CPE rescue	SIRT5 inh	E-selectin induc
C[C@@H]1CN([C@@H](C)CO)C(=O)c2cc(-c3cncnc3)cnc2O[C@@H]1CN(C)C(=O)Nc1ccc2c(c1)OCO2	-3	-2	0
CS(=O)(=O)N1[C@@H](CO)[C@@H](c2ccccc2)C12CN(Cc1cc(F)ccc1F)C2	40*	-2	0
O=C(COC(=O)c1cc(=O)[nH]c2ccccc12)NC1CCCC1	-1	25*	/
COC(=O)[C@]12CCCCC=C1N(Cc1cccc3ccccc13)C(=O)[C@H](CC(=O)NCCCCc1ccccc1)C2	-6	0	0
CCCCC(NC(=O)Cc1c(C)c2cc3c(C)c(C)oc3c(C)c2oc1=O)C(=O)O (stereo not drawn)	5	1	0
C[C@H](CO)N1C[C@H](C)[C@H](CN(C)S(=O)(=O)c2ccc(F)cc2)Oc2cc(C3=CCCCC3)ccc2S1(=O)=O	2	32*	0
Cc1noc(C)c1NC(=O)Nc1ccc2c(c1)CC(=O)N([C@@H](C)CO)C[C@@H](C)[C@H](CN(C)Cc1ccc(C(=O)Nc3ccccc3N)cc1)O2	8	5	1
O=C(C[C@H]1CC[C@H]2[C@@H](COC[C@@H](O)CN2Cc2ccc(Oc3ccccc3)cc2)O1)N1CCCCC1	24*	-1	0
CC(=O)OCC(=O)[C@@]1(O)CC[C@H]2[C@@H]3CCC4=CC(=O)C=C[C@]4(C)[C@@]3(F)[C@@H](O)C[C@@]21C	-10	0	-2
COC(=O)c1ccc(CNC(=O)CNC(=O)c2sc3ccccc3c2Cl)cc1	0	10	1
C[C@H](CO)N1C[C@H](C)[C@H](CN(C)Cc2ccncc2)Oc2cc(-c3cccnc3)ccc2S1(=O)=O	-7	-5	-1
